Measured values gathered from unrelated publications.
Each line is one published result; the experiments were not run side by side.
Target: D(2) dopamine receptor (DRD2, Homo sapiens, UniProt P14416)

SMILES	test	endpoint	value
COc1ccc2c(c1)C(=O)N(CCCN1CCN(c3ccccc3OC)CC1)C2	ligand displacement, radioligand	Ki	1.5 µM
COc1ccc(CCC2=NCCN2CCc2ccccc2)cc1	ligand displacement, radioligand	Ki	> 10 µM
O=C1c2ccccc2CCN1CCCCN1CCN(c2ccccn2)CC1	ligand displacement, radioligand	Ki	0.805 µM
Oc1cccc(CCC2=NCCN2CCc2ccccc2)c1	ligand displacement, radioligand	Ki	> 10 µM
O=C1c2ccccc2CCN1CCCCN1CCN(c2cccc(Cl)c2Cl)CC1	ligand displacement, radioligand	Ki	0.014 µM
CCN(CC)c1ccc(C2Nc3ccc(C(=O)c4ccccc4)cc3NC3=C2C(=O)CC(C)(C)C3)cc1 (centres unmarked)	cell-free assay, radioligand	Ki	> 10 µM
CCOCc1nc(O)c(-c2nnc(Cc3ccc(Cl)cn3)o2)c(O)c1-c1c(OC)cccc1OC	ligand displacement, radioligand	IC50	> 30 µM
CCc1nc2cc(OCCCCN3CCN(c4cccc(Cl)c4Cl)CC3)ccc2s1	cAMP, agonist, luciferase	EC50	0.098 µM
CCO[C@H]1CCN(Cc2c(OC)cc(C)c3[nH]ccc23)[C@H](c2ccc(C(=O)O)cc2)C1	cell-free assay	Kd	> 30 µM
CNC(=O)[C@@]12C[C@@H]1[C@@H](n1cnc3c(NC)nc(C#Cc4cccs4)nc31)[C@H](O)[C@@H]2O	cell-free assay, radioligand	Ki	> 10 µM
CC(C)c1nc2cc(OCCCCN3CCN(c4cccc5c4OCCN5)CC3)ccc2s1	β-arrestin recruitment, agonist	EC50	0.016 µM
CCCCN1CCC(COC(=O)c2ccc(N)c(OCF)c2)CC1	cell-free assay, radioligand	Ki	> 10 µM
Oc1cccc(CCC2=NCCN2Cc2ccccc2)c1	ligand displacement, radioligand	Ki	> 10 µM
FC(F)(F)c1nc2cc(OCCCCN3CCN(c4cccc(Cl)c4Cl)CC3)ccc2s1	cAMP, agonist, luciferase	EC50	0.14 µM
